# STAT1 inh: STAT1 signaling inhibition. NIH 3T3 STAT1-luciferase reporter, IFN-gamma, luminescence. inhibition, % at 5.5 µM. 0.35% of 200,000 active. AID 920;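 active = inhibition above a set limit, the mean inhibition across all tested compounds plus 3 SD, cut at about 34% in these data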;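 also: 0% = IFN-gamma with DMSO and 100% = IFN-gamma with 300 µM nifuroxazide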
# APP 5'UTR act: activates APP 5'UTR luciferase reporter | SH-SY5Y APP 5'UTR luciferase reporter, luminescence; zero percent = DMSO vehicle wells | activation, % at 2 µM | 1% of 190,000 active | AID 1276;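 active = activation above a set limit, based on mean plus 3 SD of controls, cut at about 140% in these data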
# STAT3 activator: activators of IL-6 induced STAT3 signaling | U3A cells, IL-6 STAT3-luciferase reporter, luminescence; 100% = signal with IL-6 EC80 alone | 0.91% of 190,000 active | AID 871 | activation (% of control), % at 5.6 µM;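 active = activation above the screen-wide mean of compound activation plus 3 SD, cut at about 130% in these data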;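 also: 0% = background luminescence of wells with medium and substrate only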
#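 Material: STAT1-lacking human U3A cells, STAT3 luciferase reporter | Benchmarks: IL-6-only wells as 100% reference | Probe or stimulus: IL-6 (33 ng/mL) | Timing: Compound 1 h, then IL-6 6 h at 37 °C | Detection: Luminescence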
# STAT3 inh: inhibitors of IL-6 induced STAT3 signaling | U3A cells, IL-6 STAT3-luciferase reporter, luminescence; host cell line lacks STAT1 | inhibition, % at 5.5 µM | 0.89% of 190,000 active | AID 862;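 active = inhibition above the mean inhibition across all screened compounds plus 3 SD, cut at about 44% in these data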;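 also: 0% = DMSO only wells and 100% = 100 µM nifuroxazide control wells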
# STAT1 act: STAT1 signaling activation; AID 932; 2.6% of 200,000 active; activation (% of control), % at 5.5 µM; NIH 3T3 STAT1-luciferase reporter, IFN-gamma, luminescence; 100% = IFN-gamma alone, no compound;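 active = activation above the screen-wide mean activation plus 3 SD, cut at about 130% in these data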;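 also: raw ratio to IFN-gamma control signal so 100% means no change and 0% no light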
# NF-kB expr up: NF-kB expression increase, human neuronal cells | fold change at 12.5 µM | NF-kB reporter expression; stronger effect = higher value | AID 1239 | 1.6% of 190,000 active; in the data active = fold change above about 3.3
# Numbers without * were called inactive; . = no result given. Only some compounds are listed: those with a hit (about 5.1% of all), similar ones and a draw of the others.
SMILES,STAT1 inh,APP 5'UTR act,STAT3 activator,STAT3 inh,STAT1 act,NF-kB expr up
COc1ccc(/C=N/Nc2nncc3ccccc23)c(OC)c1,-52.0,58.5,88.6,16.4,147.2*,2.57
CCS(=O)(=O)Nc1cccc(-c2nc3cccnc3s2)c1C,-13.8,32.2,102.7,5.8,112.5,1.65
COc1ccc(NC(=O)NCCC2=CCCCC2)cc1,-31.1,53.4,105.6,-2.7,128.6*,2.88
CCn1ccc(C(=O)Nc2ccccc2SC)n1,-44.9,36.8,110.6,1.0,140.2*,1.48
O=C(O)c1ccccc1NN=C1CCCCC1,-42.7,125.3,115.8,-18.2,138.3*,3.39*
O=C(CSc1ccsc1[N+](=O)[O-])NCCc1ccccc1,0.3,-10.0,135.5*,-36.6,99.7,1.4
COc1ccc2[nH]c3nc(SCc4nnc(-c5ccccc5)o4)nnc3c2c1,-4.8,4.2,84.8,26.9,104.4,1.09
CC(=O)Cc1nsc(NC(=O)c2cccc(F)c2)n1,-42.6,-0.9,102.7,1.9,142.3*,1.77
COc1ccc(NC(=S)N2CCN(C(=O)C3CCCO3)CC2)c(OC)c1 (stereo not given),0.3,-6.7,102.0,-4.8,99.8,1.35
Nc1ccc2c(c1)OC1(CCCCC1)O2,-5.8,22.0,134.7*,-32.1,103.3,0.97
CCOC(=O)c1c(-n2cccc2)sc2c1CCCC2=O,-15.8,14.2,104.9,-5.4,114.0,0.94
Cc1ccc(C(=O)Nc2ccncc2)o1,7.8,11.6,94.5,9.3,92.8,1.23
COc1ccc(NC2=Nc3cccc4cccc2c34)cc1OC,-6.2,-10.9,78.7,29.8,105.6,1.09
COc1cccc2c1C(=O)c1c(O)c3c(c(O)c1C2=O)C[C@@](O)(C(=O)CO)C[C@@H]3O[C@H]1C[C@H](N)[C@H](O)[C@H](C)O1,-181.0,-94.6,142.1*,-45.2,264.6*,3.76*
CC(=O)C1=C(c2cccc([N+](=O)[O-])c2)N(C(C)=O)n2c(C)nnc2S1,18.3,5.5,104.2,7.4,82.7,1.47
O=C(NCCc1ccccc1)NC1CCCCC1,-25.7,37.9,111.0,-10.6,123.7,3.4*
O=C(CCCc1ccccc1)Nc1cccc(C(=O)O)c1,71.2*,13.5,40.0,73.0*,32.9,2.85
O=C(CN1CCSC1=NCc1ccccc1)c1ccc(Cl)cc1,7.0,6.7,90.4,14.4,93.7,1.65
COc1ccc(NC(=O)C(Cl)=C(Cl)Cl)cn1,4.2,-29.6,102.4,-2.3,96.6,1.86
CCN(CC)c1ncnc2c1ncn2Cc1c(Cl)cccc1Cl,1.5,-1.9,98.3,5.1,98.7,0.99
CC(=O)N1CCc2cc(C(=O)CN3CCC(C)CC3)ccc21,0.6,.,103.3,5.0,99.5,0.92
CC1CCN(CCOc2ccc(OCc3ccccc3)cc2)CC1,-3.1,3.4,98.9,0.4,102.7,1.39
Cc1cccc(-n2ncc3c(NC(C)C)ncnc32)c1,-52.3,158.2*,89.7,12.8,150.1*,4.97*
CC(NC(=O)CN(C)Cc1cccs1)c1ccccc1 (stereo not given),3.5,2.5,106.2,-1.1,94.8,1.23
CCn1nc(C)c(CNC(=O)CCc2nnc(-c3ccc(C(C)=O)s3)o2)c1C,0.1,-3.6,105.0,1.5,98.0,1.1
SMILES,STAT1 inh,APP 5'UTR act,STAT3 activator,STAT3 inh,STAT1 act,NF-kB expr up
N#Cc1c(-c2ccccc2F)cc(C2CC2)nc1SCC(=O)c1cccs1,13.3,13.8,90.4,7.6,87.9,1.4
O=C(c1ccco1)N1CCc2ccccc21,-36.1,54.6,89.8,19.9,133.6*,2.26
Cc1ccc(S(=O)(=O)N2CCCCC2C(=O)O)s1 (stereo not given),10.5,-10.3,102.2,9.4,89.8,0.82
O=C(Cc1ccc([N+](=O)[O-])cc1)Nc1nnc(C2CC2)s1,2.5,7.3,97.1,6.1,97.8,1.19
CCOC(=O)c1cnc2c(N=Nc3cccc(Cl)c3)c(N)nn2c1N,-2.4,-6.7,95.4,7.3,102.1,1.33
CCOC(=O)c1c(C)[nH]c(C(=O)Nc2ccc(C)c(Cl)c2)c1C,-27.2,162.6*,101.2,-4.0,128.3,3.82*
Cc1cc(C)c2c(N)c(C(=O)Nc3ncc(C)s3)sc2n1,87.2*,-22.5,11.1,107.6*,24.2,0.54
CCC(=O)Nc1cccc(-c2cc3ccccc3oc2=O)c1,-37.6,39.8,100.9,4.2,133.5*,0.6
CC(C)NC(=S)N/N=C/c1ccc(C(C)(C)C)cc1,-1.8,7.5,104.5,2.6,101.4,1.82
CCCCOc1ccc(-c2nnn(CC(=O)NCc3ccco3)n2)cc1,-19.2,7.4,107.8,-4.6,117.5,1.85
Nc1c(C(=O)N2CCCC2)sc2nc3c(cc12)CCCCCC3,-50.3,131.7,103.7,-2.6,146.8*,1.84
COc1ccc(NC(=O)c2cc3ccccc3o2)cc1,-48.4,137.9*,105.1,0.6,146.0*,5.35*
O=C(OCC(=O)c1c[nH]c2ccccc12)C1=COCCO1,-31.4,37.2,120.6,-22.9,129.2*,2.35
COc1cc(CN2CCCC(CO)(Cc3ccccc3C)C2)cc2c1OCO2 (stereo not given),18.7,8.1,103.1,1.7,81.4,1.16
CC(=O)c1c(C)[nH]c(C(=O)Nc2ccc3c(c2)OCCO3)c1C,-41.6,193.4*,92.0,12.4,138.4*,5.47*
CC(C)(C)c1ccc(/C=N/NC(=O)c2ccccn2)cc1,42.7*,167.6*,43.5,68.3*,58.9,2.36
O=C(Nc1ccccc1)C1=C[C@@H](c2ccc(Br)cc2)C[C@@H](OCCCCO)O1,-29.5,20.6,.,.,129.1*,1.46
CN(C)c1ccc(/C=C(\C#N)c2ccccn2)cc1,54.2*,95.0,18.4,98.9*,52.3,1.61
O=C(NCc1ccc(F)cc1)c1cc(-c2ccco2)on1,-10.3,18.9,101.0,0.9,104.8,1.35
CC(=O)OC(/C(O)=C(\C#N)c1nc2ccccc2[nH]1)c1ccccc1 (stereo not given),-0.1,17.5,80.2,27.6,100.1,3.64*
Cc1cccc(-c2noc(CCCC(=O)N3CCOCC3)n2)c1,-0.7,-6.4,99.5,6.4,100.6,1.19
COc1ccc(-c2nsc3c(N4CCCCC4C)ncnc23)cc1 (stereo not given),80.6*,-34.2,15.9,98.7*,24.4,0.19
Cc1ccc(N(CC(=O)NCCSc2ccccn2)S(C)(=O)=O)cc1,1.7,-20.4,96.6,6.3,96.7,1.25
O=C(NCc1ccco1)c1ccc2ccccc2c1,-37.0,86.2,90.3,14.9,133.6*,1.35

# Screening data as filed in PubChem BioAssay.
